Active and inactive are the calls of the source. The rule behind the calls is not given here.
Experiments:
[1] = Induction of apoptosis in human HT-29 cells assessed as viable cells at 5 uM after 72 hrs by Annexin V-FITC/propidium iodide staining based flow cytometric analysis (reference value: 81.1%); type: cell-based; conditions: read-out: Activity
[2] = system: HUVEC; test: Induction of apoptosis in VEGF-stimulated HUVEC assessed as late apoptotic cells at 5 uM after 24 hrs by Annexin V-FITC/propidium iodide staining based flow cytometric analysis (reference value: 11.3%); type: cell-based; conditions: human
Method in brief: (§1)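 HUVECs plated at 5×10^5 per well and treated 24 h with 1, 5, 10 or 20 μM. Detached and adherent cells were pooled, washed in ice-cold PBS and resuspended in fresh medium. 1×10^5 cells were stained with annexin-V-FITC in annexin-V buffer for 20 min in the dark, then PI (50 μg/mL) was added. Read-out by flow cytometry.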

[3] = system: Aorta; test: Inhibition of VEGF-induced capillary sprouting in Sprague-Dawley rat aortic ring at 20 uM treated for every 3 days for 7 days measured on day 7 by inverted microscopy relative to control; type: functional
Method in brief: (§2)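 Aortas from anesthetized Sprague-Dawley rats cut into 1-mm rings and embedded in Matrigel for 1 h at 37°C. Rings starved 1 day, then cultured in opti-MEM with 2.5% FBS and 30 ng/mL VEGF plus compound. Treatment renewed every 3 days for 7 days. Sprouting imaged on day 7 by inverted microscopy.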

[4] = system: HUVEC; test: Induction of apoptosis in VEGF-stimulated HUVEC assessed as early apoptotic cells at 10 uM after 24 hrs by Annexin V-FITC/propidium iodide staining based flow cytometric analysis (reference value: 7%); type: cell-based; conditions: human; method in brief: as §1
[5] = system: HT-29; test: Downregulation of HIF1-alpha expression in human HT-29 cells after 24 hrs by immunoblot analysis; type: functional, cell-based
[6] = system: HT-29; test: Inhibition of Akt/mTOR signalling in human HT-29 cells assessed as reduction in STAT3 phosphorylation at Tyr705 residue incubated for 24 hrs by immunoblot analysis; type: cell-based
Method in brief: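 HT29 cells were exposed to the indicated concentrations for 24 h. Cell lysates were then immunoblotted for the phosphorylated proteins.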

[7] = Induction of apoptosis in VEGF-stimulated HUVEC assessed as viable cells at 20 uM after 24 hrs by Annexin V-FITC/propidium iodide staining based flow cytometric analysis (reference value: 69.6%); type: cell-based; conditions: human, read-out: Activity; method in brief: as §1
[8] = system: Aorta; test: Inhibition of VEGF-induced capillary sprouting in Sprague-Dawley rat aortic ring treated for every 3 days for 7 days measured on day 7 by inverted microscopy; type: functional, tissue-based; method in brief: as §2
[9] = system: HT-29; test: Induction of apoptosis in human HT-29 cells assessed as necrotic cells at 20 uM after 24 hrs by Annexin V-FITC/propidium iodide staining based flow cytometric analysis (reference value: 3.9%); type: cell-based; conditions: ht-29, 24 h
[10] = system: HT-29; test: Induction of apoptosis in human HT-29 cells assessed as early apoptotic cells at 10 uM after 24 hrs by Annexin V-FITC/propidium iodide staining based flow cytometric analysis (reference value: 1.9%); type: cell-based; conditions: ht-29, 24 h
[11] = system: HUVEC; test: Antiangiogenic activity in HUVEC assessed as inhibition of VEGF-induced capillary like tube formation at 1 uM preincubated with VEGF for 20 mins followed by compound addition measured after 6 hrs by matrigel based tube formation assay relative to control; type: functional; conditions: Homo sapiens
Method in brief: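 Matrigel (100 μL) set 1 h at 37°C; 2×10⁴ HUVECs in M200 with 10% FBS added per well plus 10 ng/mL VEGF; compound added after 20 min; incubated 6 h at 37°C, then capillary-like structures photographed.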

[12] = Induction of apoptosis in VEGF-stimulated HUVEC assessed as viable cells at 1 uM after 24 hrs by Annexin V-FITC/propidium iodide staining based flow cytometric analysis (reference value: 69.6%); type: cell-based; conditions: human, read-out: Activity; method in brief: as §1
[13] = system: HT-29; test: Downregulation of VEGF mRNA expression in human HT-29 cells after 24 hrs by RT-qPCR assay; type: functional, cell-based
Method in brief: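 HT29 cells treated with 1, 5, 10 or 20 μM for 24 h; total RNA extracted with TRIzol; SYBR Green qPCR, 40 cycles of 5 s at 95°C and 60 s at 60°C in 20-μL reactions.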

[14] = system: HT-29; test: Induction of apoptosis in human HT-29 cells assessed as late apoptotic cells at 20 uM after 24 hrs by Annexin V-FITC/propidium iodide staining based flow cytometric analysis (reference value: 13.4%); type: cell-based; conditions: ht-29, 24 h
[15] = molecular target: Vascular endothelial growth factor receptor 2 (Homo sapiens) (UniProt P35968); test: Inhibition of VEGFR2 in VEGF-stimulated HUVEC assessed as downregulation of FAK phosphorylation at Tyr925 residue at 1 to 10 uM pre-incubated for 2 hrs followed by VEGF stimulation and measured after 15 mins by Western blot analysis; type: cell-based
[16] = system: HUVEC; test: Effect on total FAK expression in VEGF-induced HUVEC at 1 to 20 uM pre-incubated for 2 hrs followed by VEGF stimulation and measured after 15 mins by Western blot analysis; type: ADME, cell-based; conditions: human, 0.25 h
Method in brief: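 HUVECs serum-starved overnight, pretreated with compound (methods: 1, 2.5, 5, 10 μM for 2 h; legend: 1, 5, 10, 20 μM for 1.5 h), then VEGF 50 ng/mL (methods: VEGF165, 15 min; legend: 30 min); lysates equalized by Bradford, ~20 μg protein resolved on gradient SDS-PAGE, immunoblotted, ECL detection.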

[17] = system: HT-29; test: Induction of apoptosis in human HT-29 cells assessed as late apoptotic cells at 5 uM after 24 hrs by Annexin V-FITC/propidium iodide staining based flow cytometric analysis (reference value: 12.3 to 13.4%); type: cell-based; conditions: ht-29, 24 h
[18] = system: HT-29; test: Induction of apoptosis in human HT-29 cells assessed as caspase-3 cleavage up to 20 uM after 24 to 72 hrs by Western blot analysis; type: cell-based
[19] = system: HUVEC; test: Induction of apoptosis in VEGF-stimulated HUVEC assessed as necrotic cells at 10 uM after 24 hrs by Annexin V-FITC/propidium iodide staining based flow cytometric analysis (reference value: 12.1%); type: cell-based; conditions: human; method in brief: as §1
[20] = system: HT-29; test: Induction of apoptosis in human HT-29 cells assessed as necrotic cells at 10 uM after 24 hrs by Annexin V-FITC/propidium iodide staining based flow cytometric analysis (reference value: 3.9%); type: cell-based; conditions: ht-29, 24 h
[21] = system: HT-29; test: Induction of apoptosis in human HT-29 cells assessed as late apoptotic cells at 10 uM after 24 hrs by Annexin V-FITC/propidium iodide staining based flow cytometric analysis (reference value: 13.4%); type: cell-based; conditions: ht-29, 24 h
[22] = system: HUVEC; test: Induction of apoptosis in VEGF-stimulated HUVEC assessed as early apoptotic cells at 5 uM after 24 hrs by Annexin V-FITC/propidium iodide staining based flow cytometric analysis (reference value: 7%); type: cell-based; conditions: human; method in brief: as §1
[23] = system: HT-29; test: Antiangiogenic activity against human HT-29 cells xenografted in mouse assessed as reduction in formation of new blood vessels in tumour at 20 to 60 mg/kg, po administered every other day for 3 weeks measured at 20 days post-treatment; type: functional, organism-based
[24] = system: Chorioallantoic membrane; test: Antiangiogenic activity in Leghorn chicken fertilized egg chorioallantoic membrane assessed as impaired neovascularization with absence of vascular networks at 10 nM/egg measured after 48 hrs by CAM assay; type: functional, tissue-based; conditions: Gallus gallus
Method in brief: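 Fertile Leghorn eggs incubated at 37.8°C, 40% humidity; window opened on day 7; compound, sunitinib or 0.9% NaCl mixed with DMSO applied on filter paper onto CAM; 48 h incubation, methanol fixation, photography; nascent vessels counted.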

[25] = Induction of apoptosis in human HT-29 cells assessed as viable cells at 1 uM after 24 hrs by Annexin V-FITC/propidium iodide staining based flow cytometric analysis (reference value: 80.8%); type: cell-based; conditions: read-out: Activity

Sequence of Vascular endothelial growth factor receptor 2 (Homo sapiens) (P35968 whole entry): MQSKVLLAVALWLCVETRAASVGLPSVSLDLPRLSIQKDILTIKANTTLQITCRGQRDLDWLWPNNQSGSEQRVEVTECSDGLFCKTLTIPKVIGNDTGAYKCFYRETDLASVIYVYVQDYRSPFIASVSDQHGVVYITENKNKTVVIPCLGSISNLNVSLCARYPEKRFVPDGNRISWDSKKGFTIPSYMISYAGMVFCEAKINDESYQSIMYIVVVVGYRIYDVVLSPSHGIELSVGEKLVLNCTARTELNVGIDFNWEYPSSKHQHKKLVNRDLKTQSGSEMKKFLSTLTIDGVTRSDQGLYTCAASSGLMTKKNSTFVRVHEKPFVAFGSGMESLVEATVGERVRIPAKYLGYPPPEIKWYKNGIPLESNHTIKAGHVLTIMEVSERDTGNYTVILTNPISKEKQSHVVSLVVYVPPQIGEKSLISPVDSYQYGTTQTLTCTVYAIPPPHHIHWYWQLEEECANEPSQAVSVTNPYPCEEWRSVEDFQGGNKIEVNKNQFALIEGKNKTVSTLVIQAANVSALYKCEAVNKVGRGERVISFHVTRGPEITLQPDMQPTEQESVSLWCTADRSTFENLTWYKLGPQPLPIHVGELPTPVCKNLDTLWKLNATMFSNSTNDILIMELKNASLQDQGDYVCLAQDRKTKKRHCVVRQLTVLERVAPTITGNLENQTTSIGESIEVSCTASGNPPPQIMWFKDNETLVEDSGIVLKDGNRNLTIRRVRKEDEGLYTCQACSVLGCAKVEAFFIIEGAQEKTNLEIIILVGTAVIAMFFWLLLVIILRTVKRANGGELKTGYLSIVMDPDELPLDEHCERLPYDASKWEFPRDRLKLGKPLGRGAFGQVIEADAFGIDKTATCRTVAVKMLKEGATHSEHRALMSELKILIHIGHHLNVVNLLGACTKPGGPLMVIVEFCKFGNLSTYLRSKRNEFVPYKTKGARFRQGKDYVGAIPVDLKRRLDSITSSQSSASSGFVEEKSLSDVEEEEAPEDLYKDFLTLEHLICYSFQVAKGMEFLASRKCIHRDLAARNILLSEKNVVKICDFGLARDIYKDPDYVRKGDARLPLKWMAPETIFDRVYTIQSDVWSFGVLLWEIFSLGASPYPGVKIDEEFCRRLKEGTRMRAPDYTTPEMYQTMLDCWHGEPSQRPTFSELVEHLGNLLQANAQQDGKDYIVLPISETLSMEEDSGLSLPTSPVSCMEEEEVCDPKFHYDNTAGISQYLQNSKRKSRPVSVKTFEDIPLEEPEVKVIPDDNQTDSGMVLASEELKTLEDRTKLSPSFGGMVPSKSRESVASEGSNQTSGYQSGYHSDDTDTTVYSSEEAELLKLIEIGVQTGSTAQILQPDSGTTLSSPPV

**Q.** What does the source list for `COc1ccc(NC(=O)c2cccc(/C=C3\CC(=O)N(c4ccc(C)cc4)C3=O)c2)cc1`?
**A.** viability at 72 h, 5 µM [1]: 76.9%; Activity [2]: 9.7%; inhibition at 20 µM [3]: 95%; Activity [4]: 10.8%; inhibition [5]: Dose-dependent effect; inhibition [6]: Dose-dependent effect; viability at 24 h, 20 µM [7]: 74.5%; inhibition [8]: Dose-dependent effect; Activity [9]: 2.3%; Activity [10]: 1.5%; inhibition at 1 µM [11]: 30%; viability at 24 h, 1 µM [12]: 72.6%; inhibition [13]: inactive; Activity [14]: 17.1%; inhibition [15]: Active; Activity [16]: Not Active; Activity [17]: 15.9 to 18.4%; Activity [18]: Non-Toxic; Activity [19]: 5.4%; Activity [20]: 2.3%; Activity [21]: 19%; Activity [22]: 10.1%; inhibition [23]: Active; Activity [24]: Active; viability at 24 h, 1 µM [25]: 79.9%

— ChEMBL document CHEMBL4396917, “Synthesis and biological evaluation of novel benzylidene-succinimide derivatives as noncytotoxic antiangiogenic inhibitors with anticolorectal cancer activity in vivo” (Eur J Med Chem, 2019)
